Experimental data as given in ChEMBL document CHEMBL1143764, “Cyclic and dimeric gluten peptide analogues inhibiting DQ2-mediated antigen presentation in celiac disease” (Bioorg Med Chem, 2007).
pIC50: −log10 of the molar value. Activity calls are given as the source filed them. No cut-off for these calls is given here. *1 amine or outer side, *2 acyl side, *3 side chain or, on linkers, in order; H or OH if unused. Where a SMILES comes first, the peptide text is derived from it. Bridges are numbered along the chain shown (N, C = ends). Side-chain parts run from the residue outwards. [ ]: non-standard residue; d: D form. The star is where a group is joined. N(prolylmethyl)Phe = O=C(CN([C@@H](Cc1ccccc1)C(=O)[*:2])[*:1])[C@@H]1CCCN1[*:3]; X1 = O=C(CCCOCCOCCOCCOCCOCCC(=O)NCCOCCOCC(=O)[*:1])NCCOCCOCC(=O)[*:2]; X2 = O=C(CCOCCOCCOCCOCCOCCOCCOCCOCCOCCOCCOCCC(=O)[*:2])[*:1]; 5FAM = O=C1OC2(c3ccc(O)cc3Oc3cc(O)ccc32)c2ccc(C(=O)*)cc21; X3 = O=C(CCOCCOCCOCCOCCOCCOCCOCCC(=O)[*:2])[*:1]

Assays:
[1] = Binding affinity to DQ2; design: species or system Homo sapiens
Outline: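 Competition binding: 125I-labeled indicator peptide (30,000 cpm; 1–5 nM) plus graded unlabeled peptide incubated overnight with 70–200 nM DQ2 at 37°C, pH 5.2, with protease inhibitor cocktail. Bound separated from free on Sephadex G-50 spin columns; radioactivity counted; IC50 as competitor level halving indicator binding, from three 3-fold titration experiments.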

T-cell = assay: Inhibition of P28 TCL2 T cell proliferation assessed as incorporation of [3H]-thymidine in presence of 10 uM antigen peptide; format: functional, cell-based; conditions: Homo sapiens
Outline: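 HLA-DR3/DQ2 homozygous EBV B-lymphoblastoid cells (VAVY or CD114), fixed with 1% paraformaldehyde or 0.05% glutaraldehyde, peptide-loaded overnight at 2×10^6 cells/ml. Next day at 1×10^6/ml, duplicates, mixed with equal volume of P28 TCL2 T cells; 37°C, 5% CO2, 48 h. [3H]thymidine added, further 12–16 h, scintillation counting.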

Homo sapiens = species on record: Homo sapiens; assay: Binding affinity to recombinant DQ2 at pH 7.3 by fluorescent-conjugated peptide exchange assay
Outline: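 Recombinant soluble DQ2 with N-terminally fused gliadin epitope, cleaved with ~2% w/w thrombin in PBS pH 7.3, 0°C, 2 h. 4.7 μM DQ2 with 0.185 μM fluorescein-labeled peptide (25:1), 37°C, 5 h, final pH 7.3. HPSEC with fluorescence (ex 495/em 520 nm); bound peptide as percent of total; mean of two experiments.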

Structure (SMILES) | pIC50 [1] | Activity (T-cell) | Activity (Homo sapiens)
CC(C)C[C@@H]1NC(=O)CNC(=O)CNC(=O)CNC(=O)CNC(=O)CNC(=O)CNC(=O)[C@H](N)CSSC[C@H](C(=O)O)NC(=O)CNC(=O)CNC(=O)[C@H](Cc2ccc(O)cc2)NC(=O)[C@H]2CCCN2C(=O)[C@H](CC(C)C)NC(=O)[C@H](CCC(=O)O)NC(=O)[C@@H]2CCCN2C(=O)[C@H](CCC(N)=O)NC(=O)[C@@H]2CCCN2C(=O)[C@H](Cc2ccccc2)NC(=O)[C@@H]2CCCN2C(=O)[C@H](CCC(N)=O)NC1=O | 5.38 | Dose-dependent effect | 
CC(C)C[C@@H]1NC(=O)CNC(=O)CNC(=O)CNC(=O)CNC(=O)[C@H](N)CSSC[C@H](C(=O)O)NC(=O)CNC(=O)CNC(=O)[C@H](Cc2ccc(O)cc2)NC(=O)[C@@H]2CCCN2C(=O)[C@H](CC(C)C)NC(=O)[C@H](CCC(=O)O)NC(=O)[C@@H]2CCCN2C(=O)[C@H](CCC(N)=O)NC(=O)[C@@H]2CCCN2C(=O)[C@H](Cc2ccccc2)NC(=O)[C@@H]2CCCN2C(=O)[C@H](CCC(N)=O)NC1=O | 5.51 | Dose-dependent effect | 
CC(=O)N[C@H]1CCCCNC(=O)CCOCCOCCOCCOCCOCCOCCOCCC(=O)NCCCC[C@@H](C(=O)N[C@@H](CCC(=O)O)C(=O)N[C@@H](CC(C)C)C(=O)N2CCC[C@H]2C(=O)N[C@@H](Cc2ccc(O)cc2)C(=O)O)NC(=O)[C@H](CCC(=O)O)NC(=O)[C@@H]2CCCN2C(=O)[C@H](Cc2ccccc2)NC(=O)[C@@H]2CCCN2C(=O)[C@H](CCC(N)=O)NC1=O (Ac-KQPFPEKELPY-OH; linker 1-7 via X3) | 6.22 | Dose-dependent effect | 
CC(=O)N[C@H]1CCCCNC(=O)CCOCCOCCOCCOCCOCCOCCOCCOCCOCCOCCOCCC(=O)NCCCC[C@@H](C(=O)N[C@@H](CCC(=O)O)C(=O)N[C@@H](CC(C)C)C(=O)N2CCC[C@H]2C(=O)N[C@@H](Cc2ccc(O)cc2)C(=O)O)NC(=O)[C@H](CCC(=O)O)NC(=O)[C@@H]2CCCN2C(=O)[C@H](Cc2ccccc2)NC(=O)[C@@H]2CCCN2C(=O)[C@H](CCC(N)=O)NC1=O (Ac-KQPFPEKELPY-OH; linker 1-7 via X2) | 6.10 | Dose-dependent effect | 
CC(C)C[C@H](NC(=O)c1ccc2c(c1)C(=O)OC21c2ccc(O)cc2Oc2cc(O)ccc21)C(=O)N[C@@H](CCC(=O)O)C(=O)N[C@@H](CC(C)C)C(=O)N[C@@H](CCC(N)=O)C(=O)N1CCC[C@H]1C(=O)CN[C@@H](Cc1ccccc1)C(=O)N1CCC[C@H]1C(=O)N[C@@H](CCC(=O)O)C(=O)N1CCC[C@H]1C(=O)N[C@@H](CCC(=O)O)C(=O)N[C@H]1CCCCNC(=O)COCCOCCNC(=O)CCOCCOCCOCCOCCOCCCC(=O)NCCOCCOCC(=O)NCCCC[C@@H](C(=O)N2CCC[C@H]2C(=O)N[C@@H](Cc2ccc(O)cc2)C(=O)O)NC(=O)[C@H](CCC(=O)O)NC(=O)[C@@H]2CCCN2C(=O)[C@H](CCC(=O)O)NC(=O)[C@@H]2CCCN2C(=O)[C@H](Cc2ccc(O)cc2)NC(=O)[C@@H]2CCCN2C1=O (H-[N(prolylmethyl)Phe]([Gln-Leu-Glu-Leu-5FAM])PEPEKPYPEPEKPY-OH; linker 6-13 via X1) | 6.52 | Dose-dependent effect | Active
CC(C)C[C@H](NC(=O)c1ccc2c(c1)C(=O)OC21c2ccc(O)cc2Oc2cc(O)ccc21)C(=O)N[C@@H](CCC(=O)O)C(=O)N[C@@H](CC(C)C)C(=O)N[C@@H](CCC(N)=O)C(=O)N1CCC[C@H]1C(=O)CN[C@@H](Cc1ccccc1)C(=O)N1CCC[C@H]1C(=O)N[C@@H](CCC(=O)O)C(=O)N1CCC[C@H]1C(=O)N[C@@H](CCC(=O)O)C(=O)N[C@H]1CCCCNC(=O)CCOCCOCCOCCOCCOCCC(=O)CNCCCC[C@@H](C(=O)N2CCC[C@H]2C(=O)N[C@@H](Cc2ccc(O)cc2)C(=O)O)NC(=O)[C@H](CCC(=O)O)NC(=O)[C@@H]2CCCN2C(=O)[C@H](CCC(=O)O)NC(=O)[C@@H]2CCCN2C(=O)[C@H](Cc2ccc(O)cc2)NC(=O)[C@@H]2CCCN2C1=O | 6.70 | Dose-dependent effect | Active
CC(C)C[C@@H]1NC(=O)CNC(=O)CNC(=O)[C@H](N)CSSC[C@H](C(=O)O)NC(=O)CNC(=O)CNC(=O)[C@H](Cc2ccc(O)cc2)NC(=O)[C@@H]2CCCN2C(=O)[C@H](CC(C)C)NC(=O)[C@H](CCC(=O)O)NC(=O)[C@@H]2CCCN2C(=O)[C@H](CCC(N)=O)NC(=O)[C@@H]2CCCN2C(=O)[C@H](Cc2ccccc2)NC(=O)[C@@H]2CCCN2C(=O)[C@H](CCC(N)=O)NC1=O | 5.70 | Dose-dependent effect | 
